Measured values published in ChEMBL document CHEMBL4813962, “Design, synthesis and biological evaluation of sulfamoylphenyl-quinazoline derivatives as potential EGFR/CAIX dual inhibitors” (Eur J Med Chem, 2021).

Experiments:
NCI-H1975 [1] = assay: Antiproliferative activity against human NCI-H1975 cells assessed as reduction in cell viability incubated for 72 hrs by MTT assay; assay type: functional, cell-based; settings: NCI-H1975, 72 h
[2] = molecular target: T1, Epidermal growth factor receptor (Homo sapiens, UniProt P00533)
A549 [3] = assay: cells; assay type: functional, cell-based; settings: Homo sapiens, A549, 72 h
A-431 = assay: cells; assay type: functional, cell-based; settings: Homo sapiens, A-431, 72 h
[4] = molecular target: Epidermal growth factor receptor (Homo sapiens, UniProt P00533, T790M)
Carbonic anhydrase 2 = Carbonic anhydrase 2 (Homo sapiens, UniProt P00918); assay: Inhibition of human carbonic anhydrase 2 using p-nitrophenyl acetate as substrate by UV-VIS spectrophotometric analysis
Carbonic anhydrase 9 [5] = molecular target: T2, Carbonic anhydrase 9 (Homo sapiens, UniProt Q16790)
NCI-H1975 [6] = assay: Cytotoxicity against human NCI-H1975 cells assessed as reduction in cell viability incubated for 72 hrs under hypoxic condition by MTT assay; assay type: functional, cell-based; settings: NCI-H1975, 72 h
Outline: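 H1975 cells grown in medium with 10% FBS and penicillin/streptomycin under hypoxia (1% O2, 94% N2, 5% CO2) at 37 °C. Compounds dissolved in DMSO and diluted in medium, final DMSO below 0.4%. Incubated 72 h at 37 °C, then MTT (5 mg/mL) for 4 h. Formazan dissolved in DMSO and OD read at 570/630 nm. IC50 from three parallel experiments.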

L02 = assay: cells; assay type: functional, cell-based; settings: Homo sapiens, L02, 72 h
NCI-H1975 [7] = assay: Induction of cell cycle arrest in human NCI-H1975 cells assessed as S phase at 2 uM incubated for 24 hrs by propidium iodide based flow cytometry analysis (reference value: 24.50 %); assay type: functional
NCI-H1975 [8] = assay: Induction of apoptosis in human NCI-H1975 cells assessed as late apoptotic cells at 2 uM incubated for 24 hrs by annexin V-FITC and propidium iodide based flow cytometry analysis (reference value: 4.98 %); assay type: functional
NCI-H1975 [9] = assay: Induction of apoptosis in human NCI-H1975 cells assessed as early apoptotic cells at 2 uM incubated for 24 hrs by annexin V-FITC and propidium iodide based flow cytometry analysis (reference value: 1.34 %); assay type: functional
NCI-H1975 [10] = assay: Induction of apoptosis in human NCI-H1975 cells assessed as viable cells at 2 uM incubated for 24 hrs by annexin V-FITC and propidium iodide based flow cytometry analysis (reference value: 93.2 %); assay type: functional; settings: read-out: Activity
NCI-H1975 [11] = assay: Induction of cell cycle arrest in human NCI-H1975 cells assessed as S phase at 5 uM incubated for 24 hrs by propidium iodide based flow cytometry analysis (reference value: 24.50 %); assay type: functional
NCI-H1975 [12] = assay: Induction of apoptosis in human NCI-H1975 cells assessed as early apoptotic cells at 5 uM incubated for 24 hrs by annexin V-FITC and propidium iodide based flow cytometry analysis (reference value: 1.34 %); assay type: functional
NCI-H1975 [13] = assay: Antimigratory activity in human NCI-H1975 cells assessed as reduction in cell migration incubated for 24 hrs by wound healing assay; assay type: functional, cell-based; settings: dose 0.5-1 µM
Outline: (§1)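 H1975 monolayer scratched with pipette tip, washed twice with PBS, then kept in serum-free medium with test compound at 0.5 or 1.0 µM; untreated control got medium only. Wound photographed by inverted microscope after 24 h and wound area traced. Migration rate = (0 h wound area − […] wound area)/0 h wound area.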

Carbonic anhydrase 9 [14] = molecular target: T2, Carbonic anhydrase 9; assay: Downregulation of carbonic anhydrase 9 in human NCI-H1975 cells assessed as reduction in HIF-1alpha incubated for 24 hrs in hypoxic condition by Western blot analysis; assay type: cell-based
Outline: (§2)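 Lysates cleared at 20 000 g, protein quantified by BCA, equal amounts run on 12% SDS-PAGE and blotted to PVDF. Probed overnight at 4 °C for CAIX and HIF-1α, chemiluminescent detection.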

NCI-H1975 [15] = assay: Induction of cell cycle arrest in human NCI-H1975 cells incubated for 24 hrs by propidium iodide based flow cytometry analysis; assay type: functional; settings: dose 2-5 µM
A549 [16] = assay: Cytotoxicity against human A549 cells assessed as reduction in cell viability incubated for 72 hrs under hypoxic condition by MTT assay; assay type: functional, cell-based; settings: A549, 72 h
Outline: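 A549 cells given compound for 72 h at 37 °C in hypoxia (1% O2, 94% N2, 5% CO2). Compounds taken up in DMSO and diluted in medium, final DMSO below 0.4%. MTT then added for 4 h, formazan dissolved in DMSO, absorbance read at 570/630 nm. IC50 from three parallel experiments.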

[17] = molecular target: T1, Epidermal growth factor receptor; assay: Inhibition of EGFR in human NCI-H1975 cells assessed as reduction in ERK phosphorylation incubated for 24 hrs by Western blot analysis; assay type: cell-based; settings: dose 2-5 µM
Outline: (§3)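 H1975 cells exposed to 2 or 5 µM compound for 24 h under normoxia. Lysates made on ice, protein measured by BCA, equal amounts separated on 12% SDS-PAGE and moved to PVDF. Blots blocked in 5% milk/TBST, incubated overnight at 4 °C with antibodies to EGFR/p-EGFR, AKT/p-AKT and ERK/p-ERK, and developed by chemiluminescence.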

NCI-H1975 [18] = assay: Downregulation of carbonic anhydrase 9 in human NCI-H1975 cells incubated for 24 hrs in hypoxic condition by Western blot analysis; assay type: functional, cell-based; outline: as §2
NCI-H1975 [19] = assay: Induction of cell cycle arrest in human NCI-H1975 cells assessed as G1 phase at 2 uM incubated for 24 hrs by propidium iodide based flow cytometry analysis (reference value: 60.76 %); assay type: functional
NCI-H1975 [20] = assay: Induction of cell cycle arrest in human NCI-H1975 cells assessed as G1 phase at 5 uM incubated for 24 hrs by propidium iodide based flow cytometry analysis (reference value: 60.76 %); assay type: functional
NCI-H1975 [21] = assay: Induction of apoptosis in human NCI-H1975 cells incubated for 24 hrs by annexin V-FITC and propidium iodide based flow cytometry analysis; assay type: functional, cell-based; settings: dose 2-5 µM
NCI-H1975 [22] = assay: Induction of apoptosis in human NCI-H1975 cells assessed as necrotic cells at 2 uM incubated for 24 hrs by annexin V-FITC and propidium iodide based flow cytometry analysis (reference value: 0.455 %); assay type: functional
[23] = molecular target: T1, Epidermal growth factor receptor; assay: Inhibition of EGFR in human NCI-H1975 cells assessed as reduction in AKT phosphorylation incubated for 24 hrs by Western blot analysis; assay type: cell-based; settings: dose 2-5 µM; outline: as §3
NCI-H1975 [24] = assay: Induction of apoptosis in human NCI-H1975 cells assessed as late apoptotic cells at 5 uM incubated for 24 hrs by annexin V-FITC and propidium iodide based flow cytometry analysis (reference value: 4.98 %); assay type: functional
[25] = molecular target: T1, Epidermal growth factor receptor; assay: Inhibition of EGFR in human NCI-H1975 cells assessed as reduction in EGFR phosphorylation incubated for 24 hrs by Western blot analysis; assay type: cell-based; settings: dose 2-5 µM; outline: as §3
NCI-H1975 [26] = assay: Induction of cell cycle arrest in human NCI-H1975 cells assessed as G2/M phase at 2 uM incubated for 24 hrs by propidium iodide based flow cytometry analysis (reference value: 14.74 %); assay type: functional
NCI-H1975 [27] = assay: Antimigratory activity in human NCI-H1975 cells assessed as cell migration at 1 uM incubated for 24 hrs by wound healing assay (reference value: 51.2 %); assay type: functional; outline: as §1
NCI-H1975 [28] = assay: Induction of cell cycle arrest in human NCI-H1975 cells assessed as G2/M phase at 5 uM incubated for 24 hrs by propidium iodide based flow cytometry analysis (reference value: 14.74 %); assay type: functional
NCI-H1975 [29] = assay: Induction of apoptosis in human NCI-H1975 cells assessed as necrotic cells at 5 uM incubated for 24 hrs by annexin V-FITC and propidium iodide based flow cytometry analysis (reference value: 0.455 %); assay type: functional
NCI-H1975 [30] = assay: Induction of apoptosis in human NCI-H1975 cells assessed as viable cells at 5 uM incubated for 24 hrs by annexin V-FITC and propidium iodide based flow cytometry analysis (reference value: 93.2 %); assay type: functional; settings: read-out: Activity

Sequence of Epidermal growth factor receptor (Homo sapiens, UniProt P00533, T790M) (P00533 25-1210 T790M limits assumed): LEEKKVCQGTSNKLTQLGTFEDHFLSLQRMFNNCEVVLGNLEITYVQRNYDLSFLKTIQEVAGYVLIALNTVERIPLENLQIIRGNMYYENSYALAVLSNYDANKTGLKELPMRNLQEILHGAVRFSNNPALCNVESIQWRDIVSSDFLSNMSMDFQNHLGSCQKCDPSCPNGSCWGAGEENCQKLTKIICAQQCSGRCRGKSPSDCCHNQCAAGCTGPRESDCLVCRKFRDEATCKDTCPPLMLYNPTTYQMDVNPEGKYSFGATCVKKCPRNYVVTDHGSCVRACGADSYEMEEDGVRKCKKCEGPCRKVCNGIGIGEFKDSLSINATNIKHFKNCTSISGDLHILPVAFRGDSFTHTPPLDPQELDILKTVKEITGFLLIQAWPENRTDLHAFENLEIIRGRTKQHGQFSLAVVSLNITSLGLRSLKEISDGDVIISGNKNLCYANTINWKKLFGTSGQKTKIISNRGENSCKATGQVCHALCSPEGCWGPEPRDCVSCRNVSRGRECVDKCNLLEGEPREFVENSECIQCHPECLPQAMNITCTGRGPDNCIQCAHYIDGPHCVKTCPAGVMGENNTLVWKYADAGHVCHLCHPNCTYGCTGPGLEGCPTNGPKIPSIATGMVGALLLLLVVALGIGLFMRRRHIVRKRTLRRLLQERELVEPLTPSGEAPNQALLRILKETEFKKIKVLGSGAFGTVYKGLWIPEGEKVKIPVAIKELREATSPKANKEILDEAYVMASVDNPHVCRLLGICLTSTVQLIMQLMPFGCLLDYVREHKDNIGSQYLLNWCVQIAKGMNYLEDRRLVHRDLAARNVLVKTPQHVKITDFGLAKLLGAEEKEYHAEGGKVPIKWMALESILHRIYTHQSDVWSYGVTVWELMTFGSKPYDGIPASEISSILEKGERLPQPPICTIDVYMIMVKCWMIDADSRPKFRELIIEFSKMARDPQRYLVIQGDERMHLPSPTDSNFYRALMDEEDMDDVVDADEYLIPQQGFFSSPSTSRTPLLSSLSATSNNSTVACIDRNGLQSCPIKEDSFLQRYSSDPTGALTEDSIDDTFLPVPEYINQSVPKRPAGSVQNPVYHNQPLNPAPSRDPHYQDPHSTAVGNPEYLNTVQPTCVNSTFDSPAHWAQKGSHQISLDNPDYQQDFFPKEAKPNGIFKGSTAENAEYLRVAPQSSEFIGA
T1 sequence (P00533 whole entry): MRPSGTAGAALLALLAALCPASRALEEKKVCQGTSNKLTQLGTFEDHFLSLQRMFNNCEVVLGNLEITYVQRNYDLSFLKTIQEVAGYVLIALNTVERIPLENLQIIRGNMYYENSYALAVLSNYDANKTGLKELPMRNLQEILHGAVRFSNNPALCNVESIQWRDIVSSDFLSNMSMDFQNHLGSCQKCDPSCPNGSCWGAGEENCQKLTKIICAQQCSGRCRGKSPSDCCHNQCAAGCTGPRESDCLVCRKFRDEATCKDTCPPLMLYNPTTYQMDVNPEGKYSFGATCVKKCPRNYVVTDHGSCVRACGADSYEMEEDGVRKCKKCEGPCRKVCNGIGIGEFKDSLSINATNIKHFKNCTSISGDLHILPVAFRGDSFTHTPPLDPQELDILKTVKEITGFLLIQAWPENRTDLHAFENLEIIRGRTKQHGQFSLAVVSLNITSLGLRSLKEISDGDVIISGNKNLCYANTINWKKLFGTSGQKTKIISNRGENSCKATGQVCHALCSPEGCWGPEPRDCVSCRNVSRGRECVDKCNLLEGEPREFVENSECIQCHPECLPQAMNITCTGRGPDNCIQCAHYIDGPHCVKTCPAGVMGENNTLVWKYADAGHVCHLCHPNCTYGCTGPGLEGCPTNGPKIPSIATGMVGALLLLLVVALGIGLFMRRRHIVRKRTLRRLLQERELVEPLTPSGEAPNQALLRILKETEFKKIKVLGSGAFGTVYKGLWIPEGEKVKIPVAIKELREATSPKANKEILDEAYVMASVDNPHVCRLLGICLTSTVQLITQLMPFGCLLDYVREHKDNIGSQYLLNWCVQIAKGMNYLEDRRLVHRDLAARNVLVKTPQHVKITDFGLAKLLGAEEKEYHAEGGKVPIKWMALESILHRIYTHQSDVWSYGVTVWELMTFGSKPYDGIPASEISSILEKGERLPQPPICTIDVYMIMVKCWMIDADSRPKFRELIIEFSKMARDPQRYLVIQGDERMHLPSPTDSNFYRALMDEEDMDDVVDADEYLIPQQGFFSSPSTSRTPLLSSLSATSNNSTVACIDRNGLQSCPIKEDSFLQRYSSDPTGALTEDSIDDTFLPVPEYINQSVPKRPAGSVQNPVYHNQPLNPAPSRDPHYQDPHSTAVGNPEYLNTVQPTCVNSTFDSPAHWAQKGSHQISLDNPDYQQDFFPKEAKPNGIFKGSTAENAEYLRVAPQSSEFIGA

COc1cc2ncnc(Nc3ccc(F)c(Cl)c3)c2cc1OCCCCC(=O)Nc1ccc(S(N)(=O)=O)cc1
IC50 (NCI-H1975 [1]): 35.6 µM | IC50 [2]: 0.0183 µM | IC50 (A549 [3]): 15.5 µM | IC50 (A-431): 5.02 µM | IC50 [4]: 0.0619 µM

NS(=O)(=O)c1ccc(NC(=S)Nc2ccc3ncnc(Nc4cccc(C(F)(F)F)c4)c3c2)cc1
IC50 (Carbonic anhydrase 2): 0.526 µM | IC50 (Carbonic anhydrase 9 [5]): 0.578 µM | IC50 (NCI-H1975 [1]): 7.59 µM | IC50 [2]: 0.0512 µM | IC50 (A549 [3]): 10.1 µM | IC50 (A-431): 21.7 µM | IC50 [4]: 0.135 µM

C=CC(=O)Nc1cc(Nc2nccc(-c3cn(C)c4ccccc34)n2)c(OC)cc1N(C)CCN(C)C [OSIMERTINIB]
IC50 (NCI-H1975 [1]): […] | IC50 (NCI-H1975 [6]): […] | IC50 (L02): > 40 µM | IC50 (A-431): […]

NS(=O)(=O)c1ccc(CCNC(=S)Nc2ccc3ncnc(Nc4cccc(C(F)(F)F)c4)c3c2)cc1
IC50 (Carbonic anhydrase 2): 0.241 µM | IC50 (Carbonic anhydrase 9 [5]): 0.313 µM | IC50 (NCI-H1975 [1]): 4.25 µM | IC50 [2]: 0.0426 µM | IC50 (A549 [3]): 9.05 µM | IC50 (A-431): 16.8 µM | IC50 [4]: 0.0934 µM

COc1cc2ncnc(Nc3cccc(Cl)c3F)c2cc1OCCCCC(=O)Nc1ccc(S(N)(=O)=O)cc1
IC50 (NCI-H1975 [1]): 6.93 µM | IC50 [2]: 0.0348 µM | IC50 (A549 [3]): 10.5 µM | IC50 (A-431): 5.56 µM | IC50 [4]: 0.018 µM

COc1cc2ncnc(Nc3cccc(C(F)(F)F)c3)c2cc1OCCCCC(=O)Nc1ccc(S(N)(=O)=O)cc1
Activity (NCI-H1975 [7]): 15.58% | Activity (NCI-H1975 [8]): 7.8% | Activity (NCI-H1975 [9]): 21.6% | viability at 2 µM (NCI-H1975 [10]): 68.4% | Activity (NCI-H1975 [11]): 17.21% | Activity (NCI-H1975 [12]): 26.6% | Activity (NCI-H1975 [13]): Dose-Dependent Effect | Activity (Carbonic anhydrase 9 [14]): Dose-Dependent Effect | Activity (NCI-H1975 [15]): Dose-Dependent Effect | IC50 (A549 [16]): 2.21 µM | inhibition [17]: Dose-Dependent Effect | IC50 (Carbonic anhydrase 2): 0.278 µM | Activity (NCI-H1975 [18]): Dose-Dependent Effect | Activity (NCI-H1975 [19]): 36.98% | IC50 (Carbonic anhydrase 9 [5]): 0.115 µM | IC50 (NCI-H1975 [1]): 1.94 µM | Activity (NCI-H1975 [20]): 27.94% | IC50 (NCI-H1975 [6]): 1.05 µM | Activity (NCI-H1975 [21]): Dose-Dependent Effect | Activity (NCI-H1975 [22]): 2.19% | IC50 (L02): > 40 µM | inhibition [23]: Dose-Dependent Effect | IC50 [2]: 0.027 µM | Activity (NCI-H1975 [24]): 14.1% | inhibition [25]: Dose-Dependent Effect | Activity (NCI-H1975 [26]): 47.44% | Activity (NCI-H1975 [27]): 17.9% | IC50 (A549 [3]): 6.54 µM | Activity (NCI-H1975 [28]): 54.85% | Activity (NCI-H1975 [29]): 3.4% | IC50 (A-431): 4.04 µM | IC50 [4]: 0.0092 µM | viability at 5 µM (NCI-H1975 [30]): 56%
